Screening results deposited in PubChem BioAssay by several laboratories.
Cl transport mod – modulates chloride dependent transport by human KCC2. Q9H2X9. B-score of Tl+ flux slope (higher = more flux/activation; lower = inhibition) at 10 µM. 190,000 compounds, 2.2% hits. KCC2 cells, thallium flux FluoZin-2 fluorescence;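 active = thallium flux slope and its plate-corrected score both differing from the plate sample mean at a set confidence after two filtering rounds, in either direction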;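 note: slope of fluorescence scaled to starting intensity during 10 to 20 s after thallium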
Target sequence (Q9H2X9 whole entry, looked up): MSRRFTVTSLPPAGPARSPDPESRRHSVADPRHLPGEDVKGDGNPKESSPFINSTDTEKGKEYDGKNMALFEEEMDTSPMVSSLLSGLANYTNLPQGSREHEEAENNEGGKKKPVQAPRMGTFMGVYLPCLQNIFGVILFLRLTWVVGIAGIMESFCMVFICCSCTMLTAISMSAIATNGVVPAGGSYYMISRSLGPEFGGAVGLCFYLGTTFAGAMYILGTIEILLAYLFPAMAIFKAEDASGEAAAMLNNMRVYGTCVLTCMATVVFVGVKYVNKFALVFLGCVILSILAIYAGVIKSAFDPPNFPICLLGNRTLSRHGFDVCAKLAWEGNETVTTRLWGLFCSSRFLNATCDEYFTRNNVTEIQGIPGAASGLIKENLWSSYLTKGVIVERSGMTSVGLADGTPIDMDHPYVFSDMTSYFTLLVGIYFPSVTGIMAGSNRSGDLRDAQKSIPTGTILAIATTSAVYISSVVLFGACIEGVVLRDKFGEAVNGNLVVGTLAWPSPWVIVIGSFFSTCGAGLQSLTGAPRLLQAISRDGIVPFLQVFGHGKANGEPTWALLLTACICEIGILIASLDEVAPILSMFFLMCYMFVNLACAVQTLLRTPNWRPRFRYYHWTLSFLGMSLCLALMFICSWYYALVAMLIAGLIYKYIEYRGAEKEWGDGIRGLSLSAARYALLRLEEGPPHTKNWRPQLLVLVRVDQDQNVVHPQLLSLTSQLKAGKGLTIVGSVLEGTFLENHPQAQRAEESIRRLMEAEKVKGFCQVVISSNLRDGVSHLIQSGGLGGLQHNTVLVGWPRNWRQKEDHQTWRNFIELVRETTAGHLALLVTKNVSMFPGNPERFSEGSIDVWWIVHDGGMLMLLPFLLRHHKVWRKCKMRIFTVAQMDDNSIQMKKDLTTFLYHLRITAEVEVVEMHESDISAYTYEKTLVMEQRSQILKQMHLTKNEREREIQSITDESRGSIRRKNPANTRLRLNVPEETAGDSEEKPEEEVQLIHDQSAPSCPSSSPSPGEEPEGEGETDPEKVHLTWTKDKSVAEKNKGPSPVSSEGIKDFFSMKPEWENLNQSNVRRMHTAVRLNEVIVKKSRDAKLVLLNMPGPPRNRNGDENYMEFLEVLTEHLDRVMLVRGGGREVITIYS
DTT redox prof – compounds producing H2O2 with reducing agent – biochemical, NIH compound library profiling, artefact control for MLSCN library redox annotation, primary screen; 200,000 compounds, 0.03% hits; activation, % at 10 µM; DTT-dependent redox cycling H2O2, phenol red/HRP absorbance; 100% = 100 µM peroxide control, 0% = buffer;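 active = activation of at least 50% relative to the plate's high and low controls in the primary single-dose screen; inactive = activation below 50%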;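 note: compound incubated with DTT at 0.8 mM final as the reducing agent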
ROMK primary – human ROMK K+ channel modulation, primary screen; P48048; B-score at 10 µM; Tet-inducible ROMK, thallium flux fluorescence; actives lie on both sides; 130,000 compounds, 2% hits; AID 1918;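 active = signal ratio slope over the read window, or its plate-corrected B-score, at least 3 SD from the plate mean, either direction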;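 note: B-score of the F/F0 ratio slope over 7 to 12 s after thallium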
b-catenin transl – beta-catenin nuclear translocation modulation | HeLa beta-catenin nuclear translocation, immunofluorescence imaging | nuclear translocation activity, % at 5 µM | 190,000 compounds, 0.3% hits | AID 1665;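 active = nuclear translocation activity above 50% at 5 µM, with a well cell count of 50 or more; inconclusive = wells under 50 cells across six images, flagged as toxic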;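 note: per-cell ratio of nuclear to cytoplasmic median beta-catenin stain intensity; plate controls were DMSO negative control for no effect and GSK-3 inhibitor IX positive control for full effect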
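System: HeLa cells, endogenous beta-catenin; compound dosing: 5 µM primary single dose, 0.1% DMSO, 0.02–20 µM confirmation series; incubation: 24 h compound exposure at 37°C, 5% CO2; signal: beta-catenin immunofluorescence imaging with DAPI; evaluation: % activation, nuclear-to-cytoplasmic median beta-catenin signal ratio per cell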
MT stabilizer – microtubule stabilization, imaging screen; 200,000 compounds, 0.83% hits; % tubulin-high responders, % at 10 µM; HeLa tubulin immunostaining HCS, 24 h; share of cells brighter than vehicle mean+2SD; AID 2205;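 active = plate Z-score above 3 for both tubulin-high and condensed-nucleus cell shares, with cell loss under 80%, at 10 µM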;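 note: anti alpha tubulin signal scored within the nucleus-defined area of each cell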
KCC2 secondary – KCC2 (human) modulation, secondary assay | shares compounds with Cl transport mod | 3,700 compounds, 15% hits | AID 1713 | HEK293-KCC2, thallium flux, FluoZin2 fluorescence; stronger effect = higher value | normalised thallium flux (F/F0 slope) at 10 µM;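 active = thallium flux slope above the same plate's solvent-only control mean plus 3 SD; inconclusive = the two replicate wells disagree; inactive = no significant difference from solvent-only control wells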
KCC2 bumet counter – bumetanide-insensitive thallium flux in KCC2 cells with ouabain, counter-screen; 3,700 compounds, 49% hits; normalized thallium flux at 10 µM; AID 1714; shares compounds with Cl transport mod; HEK293-KCC2 + bumetanide/ouabain, thallium flux FluoZin2; stronger effect = higher value;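 active = thallium entry rate above the same plate's blocked-transporter control wells by more than 3 SD; inconclusive = the two repeat wells disagree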;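 note: raw slope of fluorescence over initial fluorescence between 10 and 20 s after thallium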
KCC2 sec2 – confirmation of human KCC2 transport modulators | normalized thallium flux at 10 µM | shares compounds with Cl transport mod | AID 1715 | HEK293-KCC2, thallium flux FluoZin2 fluorescence; actives lie on both sides; F/F0 rise rate, 10–20 s post-thallium | 3,700 compounds, 23% hits;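 active = thallium flux slope more than 3 SD above or below the plate's solvent-only control mean, mostly below; inconclusive = the two repeat wells disagreed; inactive = no significant shift from solvent-only controls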;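 note: raw slope with 0.1% DMSO as baseline and bumetanide as block control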
HEK293 Tl flux – parental HEK flux effect, counter-screen; shares compounds with Cl transport mod; HEK293 parental cells, thallium flux FluoZin2, ouabain; baseline-ratio fluorescence slope, 10–20 s after thallium; thallium flux rate (normalised fluorescence) at 10 µM; 3,700 compounds, 46% hits;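 active = thallium flux rate significantly above the same plate's solvent-only control wells, beyond their mean plus 3 SD; inconclusive = the two replicate wells gave conflicting results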
KCC2 retest ouab – KCC2 (human) modulation, ouabain retest. shares compounds with Cl transport mod. HEK293-KCC2, thallium flux FluoZin2 fluorescence; bidirectional: low = inhibitor, high = activator. raw Tl+ flux slope (below DMSO = inhibition, above = activation) at 10 µM. 3,700 compounds, 48% hits. AID 1717;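 active = thallium flux slope beyond 3 SD from same-plate DMSO control mean in most replicates, usually higher, sometimes lower; inconclusive = repeat tests gave conflicting results; inactive = no significant difference from controls in most replicates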;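 note: slope of initial-normalized fluorescence between seconds 10 and 20 after thallium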
HEK293 Tl flux2 – parental HEK flux effect, counter-screen 2. shares compounds with Cl transport mod. HEK293 parental, thallium flux FluoZin-2 fluorescence slope. thallium flux slope at 10 µM. 3,700 compounds, 33% hits. AID 1718;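 active = thallium flux slope above the same plate's solvent-control mean plus 3 SD in both duplicate wells; inconclusive = duplicate wells that disagreed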;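 note: run without ouabain in cells lacking the KCC2 cotransporter; slope of fluorescence scaled to its starting value between 10 and 20 s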
Active calls of the source: *; u = inconclusive; x = not tested or not shown. Rows were chosen to be rich in hits. Some 3.7% of all compounds tested hit in one or more screens of this group.

SMILES	Cl transport mod	DTT redox prof	ROMK primary	b-catenin transl	MT stabilizer	KCC2 secondary	KCC2 bumet counter	KCC2 sec2	HEK293 Tl flux	KCC2 retest ouab	HEK293 Tl flux2
CCOc1ccccc1-n1nnnc1SC(C)C(=O)OC (stereo not drawn)	-1.13	-1.8	-0.839	-0.1	10.2	x	x	x	x	x	x
Cc1cccc(Nc2nnc(SCC(=O)c3ccc(Br)s3)s2)c1C	-4.31*	-0.3	1.45	0.4	1.9	u	u	0.0266*	0.00755	0.0109*	0.0109
CCC(Sc1ncnc2sc(C)c(C)c12)C(=O)OC (stereo not drawn)	x	1.0	-1.87	-5.5	2.0	0.0263*	0.0565*	0.0456*	0.0418*	0.0438*	0.0364*
COc1ccc(-c2csc(NC(=O)c3ccccc3NS(=O)(=O)c3ccc(F)c(F)c3)n2)cc1	-4.55*	-0.5	-0.386	-3.9	8.0	0.00524*	0.0111*	0.033	u	0.0112*	0.0115
CC(=O)c1cccc(NC(=S)NC(=O)c2ccccc2Br)c1	7.02*	0.1	x	-9.8	1.8	0.014*	0.0764*	0.0375	0.0173*	u	0.0134*
CCc1ccc(-n2c(SCC(=O)c3ccc4c(c3)NC(=O)CO4)nc3ccccc3c2=O)cc1	2.91*	0.1	0.232	1.1	5.6	0.00942	0.0116*	0.0305	0.00862*	u	0.00937
CC1=NN(c2nc(-c3ccc(C)cc3)cs2)C(=O)C1N=Nc1cccc(C)c1 (stereo not drawn)	2.64	0.3	-0.199	0.0	1.2	x	x	x	x	x	x
O=C(NCc1ccncc1)/C(=C/c1cccc([N+](=O)[O-])c1)NC(=O)c1ccccc1	-1.2	x	x	-2.1	x	x	x	x	x	x	x
Cc1nc(NC(=S)NC(=O)c2cccs2)sc1C(=O)N(C)C	0.125	-1.7	0.506	-5.6	1.2	x	x	x	x	x	x
Nc1ccc2c(c1)ncn2CCCn1cnc2cc(N)ccc21	x	-0.1	-1.08	1.2	3.5	0.00754	0.00458	u	0.00754	0.0185	0.0106
C=CCN1C(=O)/C(=C/c2ccc(OC(C)=O)c(OCC)c2[N+](=O)[O-])SC1=S	-3.44*	-0.8	0.577	4.1	2.6	0.00577*	0.00669	0.0307	0.00498*	u	0.0104
O=C1c2cccc3cccc(c23)C(=O)N1CCc1ccccc1	-0.465	0.3	-0.266	-1.5	1.3	x	x	x	x	x	x
Cc1nc(C(=O)NNC(=O)c2ccccc2Cl)c(C(F)(F)F)o1	5.64*	x	x	-3.6	x	0.00715	0.00702*	0.03	0.0095*	u	u
S=C(Nc1ccc(Cl)cc1Cl)NC1CCN(Cc2ccccc2)CC1	-3.75*	0.3	x	-0.4	5.7	0.00741	u	0.0288	0.00789	0.021*	u
C/C(=N/NC(=O)c1ccc2nc[nH]c2c1)c1cccs1	-0.961	0.3	x	-2.0	6.5	x	x	x	x	x	x
CCCCCSc1nnc(-c2cc(Br)ccc2N)c(=O)[nH]1	x	-5.3	-2.05	-1.6	2.7	0.00738	u	0.0324	u	u	0.0102
NC(=O)Cn1c(=O)n(C2CCCCC2)c(=O)c2c3c(sc21)CCCCC3	-0.00554	0.7	x	0.6	4.2	x	x	x	x	x	x
CCCCn1nnnc1SCC(=O)NCc1ccco1	4.49*	0.8	0.488	4.5	1.3	0.00862	0.00671	0.0311	0.00726	0.0205	u
COc1ccc(NC(C#N)c2ccccc2OCc2ccccc2)cc1 (stereo not drawn)	-1.05	2.4	x	0.9	5.7	x	x	x	x	x	x
FC(F)(F)c1ccc(N2CCN(c3ncnc4c3nnn4Cc3ccccc3Cl)CC2)cc1	-0.36	1.1	-0.045	-0.7	4.0	x	x	x	x	x	x
O=[N+]([O-])c1ccccc1/C=C/C=N/n1c(-c2ccccc2)n[nH]c1=S	9.28*	-0.5	0.804	0.6	2.3	0.0128*	0.0949*	0.0331	0.0112*	0.0409*	0.0118*
CC(C)CC(c1nnnn1Cc1cccs1)N1CCN(c2nc3ccccc3s2)CC1 (stereo not drawn)	-5.11*	1.7	x	-1.4	2.0	0.006	0.00498	u	0.00756	u	0.0112
C/C(=N\NC(=S)NC(C)C)c1ccccc1OC(F)F	5.98*	0.2	-0.0525	-5.0	2.2	0.00621	0.00966*	0.0328	0.0123*	0.0218	0.0151*
CCc1ccc(/C=N\NC(=O)c2ccc(Br)o2)s1	6.01*	-0.2	-0.000483	x	11.9	0.00938	0.022*	0.0306	0.0215*	0.0226	0.0122*
CCCS(=O)(=O)N1CCN=C1SCc1cccc(C)c1	0.678	-0.5	0.777	-0.2	1.6	x	x	x	x	x	x
SMILES	Cl transport mod	DTT redox prof	ROMK primary	b-catenin transl	MT stabilizer	KCC2 secondary	KCC2 bumet counter	KCC2 sec2	HEK293 Tl flux	KCC2 retest ouab	HEK293 Tl flux2
O=C(NC(=S)Nc1ccccc1N1CCCC1)c1ccco1	134*	x	x	-0.9	x	0.042*	0.115*	0.0558*	0.0715*	0.0679*	0.0623*
Cc1ccc(C(=O)Nc2ccccc2N2CCCCC2)cc1[N+](=O)[O-]	0.0179	-2.1	-1.73	-1.7	3.2	x	x	x	x	x	x
O=C(COc1ccc([N+](=O)[O-])cc1)Nc1ccc(CN2CCOCC2)cc1	0.135	-1.5	-0.288	-2.2	2.3	x	x	x	x	x	x
O=P(CCN1CCCCC1)(c1ccccc1)c1ccccc1	-17*	0.2	1.44	x	0.1	0.00655	0.00498	0.0282	0.00783	0.0176	0.0116
Cc1ccc(OCCC(=O)OCC(=O)N2c3ccccc3CC2C)cc1 (stereo not drawn)	-5.12*	-2.6	x	-1.3	4.7	0.0077	0.00485	0.0246*	0.00724	0.0168*	0.00959
Cc1ccc2nc(NC(=O)Cn3cc4c(n3)CCCCC4)sc2c1	-2.86*	0.1	x	-1.4	6.0	0.00895	u	0.0313	u	0.0196	0.0109
CN(Cc1ccccc1)C(=O)C1CCCN(Cc2cccc(Cl)c2)C1 (stereo not drawn)	-0.816	0.5	-0.673	-2.7	2.2	x	x	x	x	x	x
O=C(CN1C(=O)C2CCCCC2C1=O)OCC(=O)c1ccc(Cl)s1 (stereo not drawn)	0.0189	-0.3	-0.0629	-0.9	2.8	x	x	x	x	x	x
CC(C)n1nnnc1-c1cccc(Cl)c1	0.981	3.5	x	-1.3	2.5	x	x	x	x	x	x
COc1cc2c(cc1NS(=O)(=O)N1CCCCC1)oc1ccccc12	-1.09	-0.6	x	1.8	2.2	x	x	x	x	x	x
COc1cc(C)c(S(=O)(=O)NC2CC(C)(C)NC(C)(C)C2)cc1C	x	0.1	-1.8	x	2.5	x	x	x	x	x	x
